# According to ChEMBL document CHEMBL3244425 (J Med Chem, 1979):
# Tests used:
# [1] = Fraction unbound in 22% albino mouse serum at 10 uM by equilibrium dialysis method in presence of diisopropyl fluorophosphate; format: ADME, cell-free
# serum albumin = serum albumin (Homo sapiens, UniProt P02768); test: Binding affinity to human serum albumin at 10 uM after 12 to 20 hrs by scintillation spectrometry; format: ADME
# Summary of the method: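 HSA as supplied (lipid under 10 mg/g), 1% (10 mg/mL) in 0.05 M buffer. Equilibrium dialysis against buffer for 12-20 h at room temperature, with 10 μM radiolabeled substrate. Free percentage is taken from the ratio of radioactivities on the two sides, then corrected for partial hydrolysis using TLC of ether extracts.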
# [2] = Ratio of oxazepam level in brain to blood in albino mouse at 10 mg equivalent of oxazepam/kg after 2 mins; format: ADME, tissue-based
# [3] = Ratio of oxazepam level in brain to blood in albino mouse at 10 mg equivalent of oxazepam/kg after 30 mins; format: ADME, tissue-based; details: 0.5 h
# [4] = Ratio of oxazepam level in brain to blood in albino mouse at 10 mg equivalent of oxazepam/kg after 5 mins; format: ADME, tissue-based
# [5] = Ratio of oxazepam level in brain to blood in albino mouse at 10 mg equivalent of oxazepam/kg after 40 mins; format: ADME, tissue-based
# [6] = Ratio of oxazepam level in brain to blood in albino mouse at 10 mg equivalent of oxazepam/kg after 10 mins; format: ADME, tissue-based
# [7] = Ratio of oxazepam level in brain to blood in albino mouse at 10 mg equivalent of oxazepam/kg after 20 mins; format: ADME, tissue-based
# [8] = Ratio of oxazepam level in brain to blood in albino mouse at 5 mg equivalent of oxazepam/kg after 3 mins; format: ADME, tissue-based; details: 0.05 h
# [9] = Ratio of oxazepam level in brain to blood in albino mouse at 5 mg equivalent of oxazepam/kg after 5 mins; format: ADME, tissue-based
# [10] = Ratio of oxazepam level in brain to blood in albino mouse at 5 mg equivalent of oxazepam/kg after 20 mins; format: ADME, tissue-based
# [11] = Ratio of oxazepam level in brain to blood in albino mouse at 5 mg equivalent of oxazepam/kg after 10 mins; format: ADME, tissue-based
# [12] = Ratio of oxazepam level in brain to blood in albino mouse at 5 mg equivalent of oxazepam/kg after 40 mins; format: ADME, tissue-based
# Mus musculus [13] = test: Drug excretion in albino mouse assessed as unexcreted drug at 10 mg equivalent of oxazepam/kg after 96 hrs; format: ADME, organism-based; details: in vivo
# [14] = Ratio of oxazepam level in brain to blood in albino mouse at 10 mg equivalent of oxazepam/kg after 3 mins; format: ADME, tissue-based; details: 0.05 h
# Mus musculus [15] = test: Drug excretion in albino mouse assessed as unexcreted drug at 5 mg equivalent of oxazepam/kg after 150 hrs; format: ADME, organism-based; details: in vivo
# [16] = Ratio of oxazepam level in brain to blood in albino mouse at 5 mg equivalent of oxazepam/kg after 2 mins; format: ADME, tissue-based
# [17] = Ratio of oxazepam level in brain to blood in albino mouse at 10 mg equivalent of oxazepam/kg after 6 mins; format: ADME, tissue-based; details: 0.1 h
# [18] = Ratio of oxazepam level in brain to blood in albino mouse at 10 mg equivalent of oxazepam/kg after 12 mins; format: ADME, tissue-based; details: 0.2 h
# [19] = Ratio of oxazepam level in brain to blood in albino mouse at 10 mg equivalent of oxazepam/kg after 1 min; format: ADME, tissue-based
# Mus musculus [20] = test: Drug excretion in albino mouse assessed as unexcreted drug at 10 mg equivalent of oxazepam/kg after 150 hrs; format: ADME, organism-based; details: in vivo
# Mus musculus [21] = test: Drug excretion in albino mouse assessed as unexcreted drug at 10 mg equivalent of oxazepam/kg after 100 to 150 hrs; format: ADME, organism-based; details: in vivo
# [22] = Ratio of oxazepam level in brain to blood in albino mouse at 5 mg equivalent of oxazepam/kg after 1 min; format: ADME, tissue-based
# [23] = Ratio of oxazepam level in brain to blood in albino mouse at 15 mg equivalent of oxazepam/kg after 40 mins; format: ADME, tissue-based
# [24] = Ratio of oxazepam level in brain to blood in albino mouse at 15 mg equivalent of oxazepam/kg after 1 min; format: ADME, tissue-based
# [25] = Ratio of oxazepam level in brain to blood in albino mouse at 15 mg equivalent of oxazepam/kg after 20 mins; format: ADME, tissue-based
# [26] = Ratio of oxazepam level in brain to blood in albino mouse at 15 mg equivalent of oxazepam/kg after 3 mins; format: ADME, tissue-based; details: 0.05 h
# [27] = Ratio of oxazepam level in brain to blood in albino mouse at 15 mg equivalent of oxazepam/kg after 12 mins; format: ADME, tissue-based; details: 0.2 h
# [28] = Ratio of oxazepam level in brain to blood in albino mouse at 15 mg equivalent of oxazepam/kg after 6 mins; format: ADME, tissue-based; details: 0.1 h
# Mus musculus [29] = test: Drug excretion in albino mouse assessed as unexcreted drug at 5 mg equivalent of oxazepam/kg after 96 hrs; format: ADME, organism-based; details: in vivo
# Sequence of serum albumin (P02768 whole entry): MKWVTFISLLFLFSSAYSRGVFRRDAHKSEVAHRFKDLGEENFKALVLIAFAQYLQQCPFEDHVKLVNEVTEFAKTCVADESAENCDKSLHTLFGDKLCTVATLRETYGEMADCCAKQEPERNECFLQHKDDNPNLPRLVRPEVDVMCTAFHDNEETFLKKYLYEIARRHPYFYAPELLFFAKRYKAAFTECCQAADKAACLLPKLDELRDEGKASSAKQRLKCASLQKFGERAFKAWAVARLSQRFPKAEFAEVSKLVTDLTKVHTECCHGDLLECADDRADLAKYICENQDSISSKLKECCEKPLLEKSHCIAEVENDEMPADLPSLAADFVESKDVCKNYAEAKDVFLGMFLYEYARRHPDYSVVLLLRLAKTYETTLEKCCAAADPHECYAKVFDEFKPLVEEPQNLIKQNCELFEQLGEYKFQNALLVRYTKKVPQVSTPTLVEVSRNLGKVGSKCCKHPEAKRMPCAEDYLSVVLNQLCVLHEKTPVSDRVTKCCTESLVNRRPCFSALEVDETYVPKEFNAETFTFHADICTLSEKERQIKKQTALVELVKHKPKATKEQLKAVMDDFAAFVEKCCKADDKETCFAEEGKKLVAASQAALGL
smiles,measurement,setting,value
CC(C)C(=O)OC1N=C(c2ccccc2)c2cc(Cl)ccc2NC1=O (stereo not given),fraction unbound at 10 µM,[1],0.147
same,fraction unbound at 10 µM,serum albumin,0.078
CCC(CC)C(=O)OC1N=C(c2ccccc2)c2cc(Cl)ccc2N[14C]1=O (stereo not given),Ratio,[2],0.7
same,Ratio,[3],1.4
same,Ratio,[4],0.6
same,Ratio,[5],1.7
same,Ratio,[6],1
same,Ratio,[7],1.1
CC(Cc1ccccc1)C(=O)OC1N=C(c2ccccc2)c2cc(Cl)ccc2NC1=O (stereo not given),fraction unbound at 10 µM,[1],0.111
same,fraction unbound at 10 µM,serum albumin,0.051
O=C(CCc1ccccc1)OC1N=C(c2ccccc2)c2cc(Cl)ccc2NC1=O (stereo not given),fraction unbound at 10 µM,serum albumin,0.052
CC(C)CC(=O)OC1N=C(c2ccccc2)c2cc(Cl)ccc2NC1=O (stereo not given),fraction unbound at 10 µM,[1],0.067
same,fraction unbound at 10 µM,serum albumin,0.093
"CC(Cc1ccccc1)C(=O)OC1N=C(c2ccccc2)c2cc(Cl)ccc2N[14C]1=O (single isomer, unassigned; (-))",Ratio,[8],0.3
same,Ratio,[9],1.1
same,Ratio,[10],2
same,Ratio,[11],1.6
same,Ratio,[12],2.1
CC(C)(C)C(=O)OC1N=C(c2ccccc2)c2cc(Cl)ccc2N[14C]1=O (stereo not given),Ratio,[3],2.5
same,Drug recovery,Mus musculus [13],7%
same,Ratio,[4],2
same,Ratio,[14],1.7
same,Ratio,[6],2.2
same,Ratio,[7],2
"CC(Cc1ccccc1)C(=O)OC1N=C(c2ccccc2)c2cc(Cl)ccc2N[14C]1=O (single isomer, unassigned; (+))",Drug recovery,Mus musculus [15],34%
CC(C)(Cc1ccccc1)C(=O)OC1N=C(c2ccccc2)c2cc(Cl)ccc2NC1=O (stereo not given),fraction unbound at 10 µM,[1],0.113
same,fraction unbound at 10 µM,serum albumin,0.022
CC(C)C(=O)OC1N=C(c2ccccc2)c2cc(Cl)ccc2N[14C]1=O (stereo not given),Ratio,[9],1.2
same,Ratio,[10],1.9
same,Ratio,[16],0.7
same,Ratio,[11],1.8
same,Ratio,[12],2.3
CCC(=O)OC1N=C(c2ccccc2)c2cc(Cl)ccc2N[14C]1=O (stereo not given),Ratio,[17],3
same,Ratio,[18],2.4
same,Ratio,[14],2
same,Ratio,[5],2.8
same,Ratio,[19],3.8
same,Ratio,[7],2.8
same,Drug recovery,Mus musculus [20],19%
CCCC(=O)OC1N=C(c2ccccc2)c2cc(Cl)ccc2NC1=O (stereo not given),fraction unbound at 10 µM,[1],0.149
same,fraction unbound at 10 µM,serum albumin,0.089
CC(=O)OC1N=C(c2ccccc2)c2cc(Cl)ccc2N[14C]1=O (stereo not given),Ratio,[3],4
same,Ratio,[4],2
same,Ratio,[14],3.4
same,Ratio,[6],2.4
same,Drug recovery,Mus musculus [21],0%
same,Ratio,[19],4
O=C(CCCc1ccccc1)OC1N=C(c2ccccc2)c2cc(Cl)ccc2N[14C]1=O (stereo not given),Ratio,[8],0.5
same,Ratio,[9],0.3
same,Ratio,[10],1
same,Drug recovery,Mus musculus [15],38%
same,Ratio,[11],0.4
same,Ratio,[12],0.9
same,Ratio,[22],0.5
CC(=O)OC1N=C(c2ccccc2)c2cc(Cl)ccc2NC1=O (stereo not given),fraction unbound at 10 µM,[1],0.285
same,fraction unbound at 10 µM,serum albumin,0.246
COC(=O)CCC(=O)OC1N=C(c2ccccc2)c2cc(Cl)ccc2NC1=O (stereo not given),fraction unbound at 10 µM,[1],0.299
same,fraction unbound at 10 µM,serum albumin,0.172
CCCC(=O)OC1N=C(c2ccccc2)c2cc(Cl)ccc2N[14C]1=O (stereo not given),Ratio,[23],2
same,Ratio,[24],0.2
same,Ratio,[25],1.4
same,Ratio,[26],0.3
same,Ratio,[27],0.8
same,Ratio,[28],0.4
O=C(CCc1ccccc1)OC1N=C(c2ccccc2)c2cc(Cl)ccc2N[14C]1=O (stereo not given),Ratio,[8],0.4
same,Ratio,[9],0.5
same,Drug recovery,Mus musculus [29],26%
same,Ratio,[10],1.4
same,Ratio,[11],0.5
same,Ratio,[12],2.2
same,Ratio,[22],0.6
O=C(CCCc1ccccc1)OC1N=C(c2ccccc2)c2cc(Cl)ccc2NC1=O (stereo not given),fraction unbound at 10 µM,[1],0.102
same,fraction unbound at 10 µM,serum albumin,0.034
CCC(CC)C(=O)OC1N=C(c2ccccc2)c2cc(Cl)ccc2NC1=O (stereo not given),fraction unbound at 10 µM,[1],0.038
same,fraction unbound at 10 µM,serum albumin,0.06
